Published values from different studies.
Lines come from different studies, so protocols differ.
Cell line: Vero
Effect on: cell growth or viability

`C#Cc1cccc(Nc2ncnc3cc(OCCOC)c(OCCOC)cc23)c1` has a CC50 of over 60 µM (resazurin).
The CC50 of `CC(C)(C)[C@H](NS(=O)(=O)C(F)(F)F)C(=O)N1[C@@H]2CC[C@@H](C2)[C@H]1C(=O)N[C@@H](C[C@@H]1CCNC1=O)C(=O)c1nc2ccccc2s1` is reported as over 50 µM (48 h).
The CC50 of `CC(C)(C)NC(=O)N[C@H](C(=O)N1C[C@H]2[C@@H]([C@H]1C(=O)NC(CC1CCC1)C(=O)C(N)=O)C2(C)C)C(C)(C)C` (stereo partly drawn) is reported as over 100 µM (neutral red; 48 h).
With `CCOC(=O)c1c(NCc2ccc(SC)cc2)c2cccc(C)c2[nH]c1=O` the CC50 was over 100 µM (MTS; 48 h).
`CC(C)C[C@H](NC(=O)OCc1ccccc1)C(=O)N[C@@H](CC(C)C)C(=O)N[C@@H](CC(C)C)C(=O)C(=O)Nc1ccccc1` has a CC50 of 16 µM (ATP luminescence; 48 h).
The CC50 of `COc1cc2ncnc(Nc3ccc(F)c(Cl)c3)c2cc1OCCCN1CCOCC1` is reported as over 60 µM (resazurin).
`FC(F)(F)c1cccc(Nc2nc(NCCOc3ccccc3)nc3[nH]cnc23)c1` has a CC50 of over 200 µM (ATP luminescence).
`CCC(CC)COC(=O)[C@H](C)N[P@](=O)(OC[C@H]1O[C@@](C#N)(c2ccc3c(N)ncnn23)[C@H](O)[C@@H]1O)Oc1ccccc1` has a CC50 of over 13 µM.
The CC50 of `CCN(CC)CCNC(=O)c1c(C)[nH]c(/C=C2\C(=O)Nc3ccc(F)cc32)c1C` is reported as 25 µM (resazurin).
With `COc1ccc(C[C@H](NC(=O)[C@H](C)NC(=O)CN2CCOCC2)C(=O)N[C@@H](Cc2ccccc2)C(=O)C(=O)Nc2ccccc2)cc1` the CC50 was 71.1 µM (ATP luminescence; 48 h).
The CC50 of `COC(=O)N[C@H](C(=O)N1C[C@@H](n2cc(C(=O)OC)nn2)C[C@H]1c1ncc(-c2ccc(-c3ccc(-c4cnc([C@@H]5C[C@H](n6cc(C(=O)OC)nn6)CN5C(=O)[C@@H](NC(=O)OC)C(C)C)[nH]4)cc3)cc2)[nH]1)C(C)C` is reported as over 100 µM.
`C=C(c1ccc(C(=O)O)cc1)c1cc2c(cc1C)C(C)(C)CCC2(C)C` gave a CC50 of over 40 µM (WST-1; 18 h).
For `COC(=O)N[C@H](C(=O)N1C[C@H](n2cc(-c3ccccc3)nn2)C[C@H]1c1ncc(-c2ccc(-c3ccc(-c4cnc([C@@H]5C[C@@H](n6cc(-c7ccccc7)nn6)CN5C(=O)[C@@H](NC(=O)OC)C(C)C)[nH]4)cc3)cc2)[nH]1)C(C)C`, the CC50 was over 100 µM.
`Clc1ccc(C(Cn2ccnc2)OCc2csc3c(Cl)cccc23)c(Cl)c1` (stereo not drawn) has a CC50 of about 21.2 µM (WST-1; 18 h).
For `O=C(NCc1ccc(F)cc1)c1cccc(Nc2ccc(-c3ccccc3)nn2)c1`, the CC50 was over 100 µM (MTS; 48 h).
